# Experimental data reported in ChEMBL document CHEMBL4373647, “Design, synthesis, and antimicrobial evaluation of 1,4-dihydroindeno[1,2-c]pyrazole tethered carbohydrazide hybrids: exploring their in silico ADMET, ergosterol inhibition and ROS inducing potential” (Medchemcomm, 2019).
# The source made the active and inactive calls. The calls are words filed in the database; no cut-off is given here.
# How the values were obtained:
# Type in all cases: functional
# Candida albicans [1] = assay: Antifungal activity against Candida albicans MTCC 227 assessed as inhibition of fungal growth incubated for 24 hrs by agar well diffusion method; conditions: MTCC 227, 24 h
# Method in brief: (§1)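 Candida strains from MTCC, pre-cultured and spread on Mueller Hinton agar. Wells received compound dissolved in 10% DMSO, 125–0.97 µg/mL; miconazole standard over the same range, DMSO negative control. After 24 h at 37 °C, MIC was read as the lowest concentration giving an inhibition zone. Duplicate experiments, means given.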
# Staphylococcus aureus [2] = assay: Bactericidal activity against Staphylococcus aureus MLS-16 MTCC 2940 assessed as bacterial killing incubated for 24 hrs; conditions: MLS-16 MTCC 2940, 24 h
# Method in brief: (§2)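 Broth tube assay: compound at 0–125 µg/mL in Mueller Hinton broth, overnight culture added to 0.5 McFarland (1.5 × 10^8 cfu/mL), held 24 h at 37 °C. 10 µL from each tube plated on Mueller Hinton agar. MBC is the lowest concentration that kills the strain. Duplicates, means reported.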
# Candida parapsilosis [3] = assay: Fungicidal activity against Candida parapsilosis MTCC 1744 assessed as fungal killing incubated for 24 hrs; conditions: Lodderomyces parapsilosis, MTCC 1744, 24 h
# Method in brief: (§3)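 Compound at 125–0.97 µg/mL in Mueller Hinton broth in microcentrifuge tubes, each Candida strain added, held 24 h at 37 °C. 10 µL of the treated suspension plated on Mueller Hinton agar and incubated a further 24 h at 37 °C. MFC is the lowest concentration that kills the strain. Duplicates, means reported.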
# Candida albicans [4] = assay: Fungicidal activity against Candida albicans MTCC 7315 assessed as fungal killing incubated for 24 hrs; conditions: MTCC 7315, 24 h; method in brief: as §3
# Micrococcus luteus [5] = assay: Ratio of MBC to MIC against Micrococcus luteus MTCC 2470
# Pseudomonas aeruginosa [6] = assay: Ratio of MBC to MIC for Pseudomonas aeruginosa MTCC 2453
# Pseudomonas aeruginosa [7] = assay: Antibacterial activity against Pseudomonas aeruginosa MTCC 2453 assessed as inhibition of bacterial growth incubated for 24 hrs by agar well diffusion method; conditions: MTCC 2453, 24 h
# Method in brief: (§4)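 Strains from MTCC; inoculum at 0.5 McFarland spread on Mueller-Hinton agar; 6 mm wells loaded with compound over 125–0.97 µg/mL; ciprofloxacin positive control (same range), DMSO negative control. Plates held 24 h at 37 °C; MIC taken as lowest concentration giving a clear inhibition zone. Triplicate runs, mean MIC reported.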
# Escherichia coli [8] = assay: Ratio of MBC to MIC for Escherichia coli MTCC 739
# Staphylococcus aureus [9] = assay: Bactericidal activity against Staphylococcus aureus MTCC 96 assessed as bacterial killing incubated for 24 hrs; conditions: MTCC 96, 24 h; method in brief: as §2
# Candida albicans [10] = assay: Ratio of MFC to MIC against Candida albicans MTCC 7315
# Method in brief: (§5)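 MIC by agar well diffusion: Candida lawns on Mueller-Hinton agar, wells loaded with compound in 10% DMSO (125–0.97 µg/mL), 24 h at 37 °C, lowest concentration giving an inhibition zone. MFC: compound in Mueller-Hinton broth (125–0.97 µg/mL) with yeast, 24 h at 37 °C, 10 µL plated on agar, lowest killing concentration after 24 h. Ratio is MFC/MIC.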
# Candida parapsilosis [11] = assay: Ratio of MFC to MIC against Candida parapsilosis MTCC 1744; method in brief: as §5
# Candida albicans [12] = assay: Antifungal activity against Candida albicans MTCC 4748 assessed as inhibition of fungal growth incubated for 24 hrs by agar well diffusion method; conditions: MTCC 4748, 24 h; method in brief: as §1
# Candida albicans [13] = assay: Antifungal activity against Candida albicans MTCC 3017 assessed as inhibition of fungal growth incubated for 24 hrs by agar well diffusion method; conditions: MTCC 3017, 24 h; method in brief: as §1
# Staphylococcus aureus [14] = assay: Ratio of MBC to MIC against Staphylococcus aureus MTCC 96
# Raoultella planticola [15] = assay: Antibacterial activity against Klebsiella planticola MTCC 530 assessed as inhibition of bacterial growth incubated for 24 hrs by agar well diffusion method; conditions: MTCC 530, 24 h; method in brief: as §4
# Micrococcus luteus [16] = assay: Antibacterial activity against Micrococcus luteus MTCC 2470 assessed as inhibition of bacterial growth incubated for 24 hrs by agar well diffusion method; conditions: MTCC 2470, 24 h; method in brief: as §4
# Raoultella planticola [17] = assay: Ratio of MBC to MIC for Klebsiella planticola MTCC 530
# Nakaseomyces glabratus [18] = assay: Fungicidal activity against Candida glabrata MTCC 3019 assessed as fungal killing incubated for 24 hrs; conditions: MTCC 3019, 24 h; method in brief: as §3
# Candida albicans [19] = assay: Fungicidal activity against Candida albicans MTCC 4748 assessed as fungal killing incubated for 24 hrs; conditions: MTCC 4748, 24 h; method in brief: as §3
# Candida albicans [20] = assay: Ratio of MFC to MIC against Candida albicans MTCC 1637
# Pseudomonas aeruginosa [21] = assay: Bactericidal activity against Pseudomonas aeruginosa MTCC 2453 assessed as bacterial killing incubated for 24 hrs; conditions: MTCC 2453, 24 h; method in brief: as §2
# Bacillus subtilis = assay: Antibacterial activity against Bacillus subtilis MTCC 121 assessed as inhibition of bacterial growth incubated for 24 hrs by agar well diffusion method; conditions: MTCC 121, 24 h; method in brief: as §4
# Candida albicans [22] = assay: Antifungal activity against Candida albicans MTCC 3018 assessed as inhibition of fungal growth incubated for 24 hrs by agar well diffusion method; conditions: MTCC 3018, 24 h; method in brief: as §1
# Candida albicans [23] = assay: Fungicidal activity against Candida albicans MTCC 3018 assessed as fungal killing incubated for 24 hrs; conditions: MTCC 3018, 24 h; method in brief: as §3
# Candida albicans [24] = assay: Ratio of MFC to MIC against Candida albicans MTCC 4748; method in brief: as §5
# Escherichia coli [25] = assay: Bactericidal activity against Escherichia coli MTCC 739 assessed as bacterial killing incubated for 24 hrs; conditions: MTCC 739, 24 h; method in brief: as §2
# Pichia kudriavzevii [26] = assay: Ratio of MFC to MIC against Candida krusei MTCC 3020; method in brief: as §5
# Candida albicans [27] = assay: Ratio of MFC to MIC against Candida albicans MTCC 227; method in brief: as §5
# Raoultella planticola [28] = assay: Bactericidal activity against Klebsiella planticola MTCC 530 assessed as bacterial killing incubated for 24 hrs; conditions: MTCC 530, 24 h; method in brief: as §2
# Pichia sporocuriosa [29] = assay: Ratio of MFC to MIC against Issatchenkia hanoiensis MTCC 4755; method in brief: as §5
# Nakaseomyces glabratus [30] = assay: Antifungal activity against Candida glabrata MTCC 3019 assessed as inhibition of fungal growth incubated for 24 hrs by agar well diffusion method; conditions: MTCC 3019, 24 h; method in brief: as §1
# Candida albicans [31] = assay: Fungicidal activity against Candida albicans MTCC 227 assessed as fungal killing incubated for 24 hrs; conditions: MTCC 227, 24 h; method in brief: as §3
# Staphylococcus aureus [32] = assay: Antibacterial activity against Staphylococcus aureus MTCC 96 assessed as inhibition of bacterial growth incubated for 24 hrs by agar well diffusion method; conditions: MTCC 96, 24 h; method in brief: as §4
# Escherichia coli [33] = assay: Antibacterial activity against Escherichia coli MTCC 739 assessed as inhibition of bacterial growth incubated for 24 hrs by agar well diffusion method; conditions: MTCC 739, 24 h; method in brief: as §4
# Pichia sporocuriosa [34] = assay: Fungicidal activity against Issatchenkia hanoiensis MTCC 4755 assessed as fungal killing incubated for 24 hrs; conditions: MTCC 4755, 24 h; method in brief: as §3
# Candida albicans [35] = assay: Antifungal activity against Candida albicans MTCC 7315 assessed as inhibition of fungal growth incubated for 24 hrs by agar well diffusion method; conditions: MTCC 7315, 24 h; method in brief: as §1
# Pichia kudriavzevii [36] = assay: Antifungal activity against Candida krusei MTCC 3020 assessed as inhibition of fungal growth incubated for 24 hrs by agar well diffusion method; conditions: MTCC 3020, 24 h; method in brief: as §1
# Micrococcus luteus [37] = assay: Bactericidal activity against Micrococcus luteus MTCC 2470 assessed as bacterial killing incubated for 24 hrs; conditions: MTCC 2470, 24 h; method in brief: as §2
# Candida albicans [38] = assay: Fungicidal activity against Candida albicans MTCC 183 assessed as fungal killing incubated for 24 hrs; method in brief: as §3
smiles,measurement,setting,value
COc1cc(/C=N/NC(=O)c2n[nH]c3c2Cc2ccccc2-3)ccc1O,MIC,Candida albicans [1],7.8 µg/mL
same,MBC,Staphylococcus aureus [2],15.6 µg/mL
same,MFC,Candida parapsilosis [3],31.2 µg/mL
same,MFC,Candida albicans [4],15.6 µg/mL
same,Ratio,Micrococcus luteus [5],2
same,Ratio,Pseudomonas aeruginosa [6],2
same,MIC,Pseudomonas aeruginosa [7],7.8 µg/mL
same,Ratio,Escherichia coli [8],2
same,MBC,Staphylococcus aureus [9],7.8 µg/mL
same,Ratio,Candida albicans [10],2
same,Ratio,Candida parapsilosis [11],2
same,MIC,Candida albicans [12],3.9 µg/mL
same,MIC,Candida albicans [13],7.8 µg/mL
same,Ratio,Staphylococcus aureus [14],2
same,MIC,Raoultella planticola [15],3.9 µg/mL
same,MIC,Micrococcus luteus [16],7.8 µg/mL
same,Ratio,Raoultella planticola [17],2
same,MFC,Nakaseomyces glabratus [18],7.8 µg/mL
same,MFC,Candida albicans [19],7.8 µg/mL
same,Ratio,Candida albicans [20],2
same,MBC,Pseudomonas aeruginosa [21],15.6 µg/mL
same,MIC,Bacillus subtilis,3.9 µg/mL
same,MIC,Candida albicans [22],15.6 µg/mL
same,MFC,Candida albicans [23],31.2 µg/mL
same,Ratio,Candida albicans [24],2
same,MBC,Escherichia coli [25],15.6 µg/mL
same,Ratio,Pichia kudriavzevii [26],2
same,Ratio,Candida albicans [27],2
same,MBC,Raoultella planticola [28],7.8 µg/mL
same,Ratio,Pichia sporocuriosa [29],2
same,MIC,Nakaseomyces glabratus [30],3.9 µg/mL
same,MFC,Candida albicans [31],15.6 µg/mL
same,MIC,Staphylococcus aureus [32],3.9 µg/mL
same,MIC,Escherichia coli [33],7.8 µg/mL
same,MFC,Pichia sporocuriosa [34],31.2 µg/mL
same,MIC,Candida albicans [35],7.8 µg/mL
same,MIC,Pichia kudriavzevii [36],15.6 µg/mL
same,MBC,Micrococcus luteus [37],15.6 µg/mL
same,MFC,Candida albicans [38],inactive
